Here are results for 37 compounds from ChEMBL document CHEMBL4627371, “Discovery of novel heat shock protein (Hsp90) inhibitors based on luminespib with potent antitumor activity” (Bioorg Med Chem Lett, 2020).

pIC50: −log10 of the molar value.

The test system of series [1] is HCT-116. The series is described as follows: Cytotoxicity against human HCT116 cells assessed as cell growth inhibition. In kind it is functional, cell-based.
For series [2], the target named is T1, Heat shock protein HSP90 (Homo sapiens, UniProt P07900+P08238). Kind of series: Inhibition of HSP90 ATPase activity (unknown origin). Type of series: protein assay.
The target in series [3] is T1, Heat shock protein HSP90. Kind of series: Inhibition of HSP90 (unknown origin) assessed as HER2 degradation by cell-based assay.
In series [4] the test system is A2780. The series is described as follows: Cytotoxicity against human A2780 cells assessed as cell growth inhibition. In kind it is functional, cell-based.
Series [5] is described as follows: Toxicity in BALB/c nu/nu mouse xenografted with human A2780 cells assessed as mouse death at 50 mg/kg, iv administered 3 times a week for 2 weeks starting from 5 to 6 days post tumor inoculation. Type of series: organism-based. The following applies: in vivo. The method, boiled down:
(§1)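 Human A2780 ovarian adenocarcinoma cells were cultured and implanted into BALB/c-nu/nude mice, n = 6 per group. Tumor size and volume were measured 5 or 6 days later. Compounds were suspended in 1% carboxymethyl cellulose and given intravenously. Deaths and body weight were monitored. Tumor growth inhibition = [1 − (mean treated tumor volume)/(mean control tumor volume)] × 100%.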

Series [6] deals with A2780. Kind of series: Antitumor activity against human A2780 cells xenografted in BALB/c nu/nu mouse assessed as tumor growth inhibition at 50 mg/kg, iv administered 3 times a week for 2 weeks starting from 5 to 6 days post tumor inoculation relative to control. In kind it is functional. The following applies: read-out: TGI. The essentials:
as §1

The nature of series [7]: Toxicity in BALB/c nu/nu mouse xenografted with human A2780 cells assessed as effect on body weight at 50 mg/kg, iv administered 3 times a week for 2 weeks starting from 5 to 6 days post tumor inoculation. Type of series: organism-based. Particulars: in vivo. The essentials:
as §1

Consider `CCNC(=O)c1noc(-c2cc(C(C)C)c(O)cc2O)c1-c1cc(COCC(=O)OC)no1`, for which the pIC50 in series [1] was 6.58. In series [2], this compound showed an IC50 of 443 nM.

As for `CCNC(=O)c1noc(-c2cc(C(C)C)c(O)cc2O)c1-c1cc(CN)no1`, the pIC50 in series [1] is 7.08. For the same compound, the results for the IC50 in series [3] and in series [2] were 171 nM and 674 nM, respectively.

In the case of `CCNC(=O)c1noc(-c2cc(C(C)C)c(O)cc2O)c1-c1cc(CN2CCOCC2)no1`, in series [1], the pIC50 is 7.55. In addition, the IC50 in series [3] was determined as 50 nM; in series [2], 595 nM.

For `CCNC(=O)c1noc(-c2cc(C(C)C)c(O)cc2O)c1-c1cnn(CC)c1`, the results for the pIC50 in series [1] and in series [4] were 7.59 and 7.52, respectively. Further, the IC50 came to 13 nM in series [3] and 532 nM in series [2].

With `CCNC(=O)c1noc(-c2cc(C(C)C)c(O)cc2O)c1-c1cnn(C(C)C)c1`, the pIC50 in series [1] and in series [4] was 7.68 in each case. In addition, the IC50 in series [3] turned out to be 19 nM; in series [2], 542 nM.

On to `CCCNCc1cc(-c2c(C(=O)NCC)noc2-c2cc(C(C)C)c(O)cc2O)on1`, for which the pIC50 in series [1] is 6.93. The IC50 in series [3] is 24 nM; in series [2], 465 nM.

With `CCNC(=O)c1noc(-c2cc(C(C)C)c(O)cc2O)c1-c1cc(CN2CCN(C)CC2)no1`, the pIC50 in series [1] is 6.47. The compound also had an IC50 in series [2] of 572 nM.

As to `CCNC(=O)c1noc(-c2cc(C(C)C)c(O)cc2O)c1-c1cc(C(N)=O)no1`, the pIC50 in series [1] is 7.10; in series [4], 7.82. Besides, the IC50 in series [3] turned out to be 52 nM; in series [2], 657 nM.

`CCNC(=O)c1noc(-c2cc(C(C)C)c(O)cc2O)c1-c1cc(CN2CCCCC2)no1`: the pIC50 in series [1] is 7.03; in series [4] it was 7.21. Besides, the values for the IC50 in series [3] and in series [2] were 62 nM and 752 nM, respectively.

For the compound `CCNC(=O)c1noc(-c2cc(C(C)C)c(O)cc2O)c1-c1cc(CN(C)C)no1`, the pIC50 in series [1] was 7.04; in series [4], 7.51. For the same compound, the IC50 in series [3] was determined as 33 nM; in series [2] it was 490 nM.

`CCNC(=O)c1noc(-c2cc(C(C)C)c(O)cc2O)c1-c1cc(COS(C)(=O)=O)no1`: in series [1], the pIC50 is 6.40. The same compound gave an IC50 in series [2] of 476 nM.

With `CCNC(=O)c1noc(-c2cc(C(C)C)c(O)cc2O)c1-c1cc(CNCCO)no1`, in series [1], the pIC50 is 6.95. This compound displayed an IC50 in series [2] of 975 nM.

Take `CCNC(=O)c1noc(-c2cc(C(C)C)c(O)cc2O)c1-c1cc(CNC(C)=O)no1`: the pIC50 in series [1] is 6.78. For the same compound, the IC50 in series [3] was 71 nM; in series [2], 500 nM.

Take `CCNC(=O)c1noc(-c2cc(C(C)C)c(O)cc2O)c1-c1cc(CN2CCCC2)no1`: the pIC50 in series [1] is 7.29; in series [4] it was 7.26. The IC50 in series [3] was determined as 38 nM; in series [2], 686 nM.

Consider `CCNC(=O)c1noc(-c2cc(C(C)C)c(O)cc2O)c1-c1cc(CC#N)no1`, for which the pIC50 in series [1] was 7.10. The compound also displayed an IC50 in series [2] of 470 nM.

Take `CCNC(=O)c1noc(-c2cc(C(C)C)c(O)cc2O)c1-c1cc(CF)no1`: the pIC50 in series [1] is 7.20; in series [4] it was 7.55. For the same compound, the IC50 is 27 nM in series [3] and 410 nM in series [2].

Take `CCCN(CCC)Cc1cc(-c2c(C(=O)NCC)noc2-c2cc(C(C)C)c(O)cc2O)on1`: the pIC50 in series [1] is 6.74. The IC50 came out at 117 nM in series [3] and 413 nM in series [2].

`CCNC(=O)c1noc(-c2cc(C(C)C)c(O)cc2O)c1-c1cc(C(=O)NC)no1`: the results for the pIC50 in series [1] and in series [4] were 6.91 and 7.00, respectively. The IC50 in series [3] was 24 nM; in series [2], 489 nM.

In the case of `CCNC(=O)c1noc(-c2cc(C(C)C)c(O)cc2O)c1-c1ccn(C(C)C)n1`, the Activity entry in series [5] and in series [7] was “Non-Toxic” each time. In addition, the values for the pIC50 in series [1] and in series [4] were 7.72 and 7.35, respectively. In addition, the inhibition in vivo at 50 mg/kg in series [6] is 49.8%. Also, the IC50 was 14 nM in series [3] and 543 nM in series [2].

`CCNC(=O)c1noc(-c2cc(C(C)C)c(O)cc2O)c1-c1cc[nH]n1`: the Activity result in series [5] and in series [7] was “Non-Toxic” in each case. Also, the pIC50 was 7.44 in series [1] and 7.48 in series [4]. Besides, the inhibition in vivo at 50 mg/kg in series [6] turned out to be 46.4%. Also, the half-maximal inhibitory concentration (IC50) in series [3] worked out at 45 nM; in series [2], 524 nM.

Take `CCNC(=O)c1noc(-c2cc(C(C)C)c(O)cc2O)c1-c1cc(CNC)no1`: in series [1], the pIC50 was 6.79. In series [2], this compound gave a concentration for half-maximal inhibition (IC50) of 436 nM.

With `CCNC(=O)c1noc(-c2cc(C(C)C)c(O)cc2O)c1-c1cc(CNC(C)C)no1`, the pIC50 was 6.96 in series [1] and 7.42 in series [4]. Further, the figures for the IC50 in series [3] and in series [2] were 18 nM and 521 nM, respectively.

For `CCNC(=O)c1noc(-c2cc(C(C)C)c(O)cc2O)c1-c1cc(C(=O)N2CCSCC2)no1`, the pIC50 in series [4] was 6.68. Also, the IC50 in series [2] was found to be 566 nM.

For `CCNCc1cc(-c2c(C(=O)NCC)noc2-c2cc(C(C)C)c(O)cc2O)on1`, the Activity result in series [5] and in series [7] was “Non-Toxic” throughout. Moreover, the pIC50 in series [1] and in series [4] was 7.35 throughout. Further, the inhibition in vivo at 50 mg/kg in series [6] was 40.3%. The IC50 turned out to be 23 nM in series [3] and 475 nM in series [2].

Turning to `CCNC(=O)c1noc(-c2cc(C(C)C)c(O)cc2O)c1-c1ccn(C)n1`, the pIC50 was 7.80 in series [1] and 7.92 in series [4]. Also, the IC50 in series [3] was determined as 16 nM; in series [2], 522 nM.

Consider `CCNC(=O)c1noc(-c2cc(C(C)C)c(O)cc2O)c1-c1cnn(C)c1`, for which the pIC50 in series [1] was 7.39; in series [4], 7.70. Further, the IC50 in series [3] was 19 nM; in series [2] it was 482 nM.

For the compound `CCNC(=O)c1noc(-c2cc(C(C)C)c(O)cc2O)c1-c1ccn(CC)n1`, the pIC50 in series [1] was 7.60; in series [4] it was 7.89. Besides, the results for the IC50 in series [3] and in series [2] were 12 nM and 553 nM, respectively.

For the compound `CCNC(=O)c1noc(-c2cc(C(C)C)c(O)cc2O)c1-c1cc(C(=O)N2CCOCC2)no1`, the pIC50 was 7.22 in series [1] and 7.07 in series [4]. In addition, the IC50 in series [3] worked out at 52 nM; in series [2], 583 nM.

As for `CCNC(=O)c1noc(-c2cc(C(C)C)c(O)cc2O)c1-c1cc(CNC(=O)CC)no1`, in series [1], the pIC50 was 7.11. Besides, the IC50 amounted to 50 nM in series [3] and 382 nM in series [2].

For `CCNC(=O)c1noc(-c2cc(C(C)C)c(O)cc2O)c1-c1cc(COCC(N)=O)no1`, in series [1], the pIC50 was 7.01. Besides, the IC50 was 50 nM in series [3] and 452 nM in series [2].

In series [2], `CCNC(=O)c1noc(-c2cc(C(C)C)c(O)cc2O)c1-c1cc(COCC(=O)O)no1` came in with an IC50 of 1280 nM.

On to `CCNC(=O)c1noc(-c2cc(C(C)C)c(O)cc2O)c1-c1cc(C(=O)O)no1`, for which the pIC50 in series [4] is 4.70. The IC50 in series [2] stood at 1870 nM.

Consider `CCNC(=O)c1noc(-c2cc(C(C)C)c(O)cc2O)c1-c1cc(C(=O)OCC)no1`, for which the pIC50 in series [4] was 5.05. The compound further gave an IC50 in series [2] of 447 nM.

`CCCn1ccc(-c2c(C(=O)NCC)noc2-c2cc(C(C)C)c(O)cc2O)n1`: the results for the pIC50 in series [1] and in series [4] were 7.31 and 7.57, respectively. Besides, the IC50 in series [3] came to 24 nM; in series [2], 584 nM.

For the compound `CCNC(=O)c1noc(-c2cc(C(C)C)c(O)cc2O)c1-c1cc(CN2CCSCC2)no1`, the pIC50 in series [1] is 7.17; in series [4], 7.19. In addition, the IC50 in series [3] was 38 nM; in series [2], 440 nM.

On to `C=CCNCc1cc(-c2c(C(=O)NCC)noc2-c2cc(C(C)C)c(O)cc2O)on1`, for which the IC50 in series [3] came to 67 nM; in series [2], 435 nM.

Take `CCNC(=O)c1noc(-c2cc(C(C)C)c(O)cc2O)c1-c1cc(CN(CC)CC)no1`: the Activity result in series [5] and in series [7] was “Non-Toxic” each time. Besides, the pIC50 in series [1] was 7.42; in series [4], 7.11. For the same compound, the inhibition in vivo at 50 mg/kg in series [6] was 12.8%. Besides, the IC50 is 52 nM in series [3] and 468 nM in series [2].
